Laboratory results taken from ChEMBL document CHEMBL3745620, “Design and Synthesis of DiselenoBisBenzamides (DISeBAs) as Nucleocapsid Protein 7 (NCp7) Inhibitors with anti-HIV Activity” (J Med Chem, 2015).
pEC50: −log10 of the molar value. The source made the active and inactive calls. The calls are words filed in the database; no cut-off is given here.

Columns and labels:
[1] = tested on: Human immunodeficiency virus 1; assay: Antiviral activity against HIV1 3B infected in human MT4 cells assessed as protection against virus-induced cytopathic effect after 5 days by MTT assay; assay type: functional, organism-based; conditions: Human immunodeficiency virus 1, 3B, MT4, 120 h
Procedure, shortened: (§1)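 MT-4 cells in RPMI 1640 with 10% heat-inactivated FCS, resuspended at 6 x 10^5 cells/ml. Compounds added at start in serial 5-fold dilutions, triplicate wells, to mock- and virus-infected cells (100-300 CCID50 per well). After 5 days, viability by MTT reduction (OD540). […] Mean ± SD, at least two experiments.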

[2] = tested on: Human immunodeficiency virus 2; assay: Antiviral activity against HIV2 ROD infected in human MT4 cells assessed as protection against virus-induced cytopathic effect after 5 days by MTT assay; assay type: functional, organism-based; conditions: Human immunodeficiency virus 2, ISOLATE ROD, MT4, 120 h; procedure, shortened: as §1
[3] = Cytotoxicity against human MT4 cells assessed as cell viability after 5 days by MTT assay; assay type: cell-based
Procedure, shortened: (§2)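 Compounds added at start in serial 5-fold dilutions, triplicate wells, to mock- and virus-infected cells (100-300 CCID50 per well). After 5 days, viability by MTT reduction (OD540). Mean ± SD, at least two experiments.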

[4] = Selectivity index, ratio of CC50 for human MT4 cells to EC50 for HIV1 3B; assay type: toxicity, cell-based; conditions: read-out: Ratio CC50/EC50; procedure, shortened: as §2
[5] = Selectivity index, ratio of CC50 for human MT4 cells to EC50 for HIV-2 ROD; assay type: toxicity, cell-based; conditions: read-out: Ratio CC50/EC50; procedure, shortened: as §2
[6] = tested on: Human immunodeficiency virus 1; assay: Antiviral activity against HIV1 3B infected in human MT4 cells assessed as inhibition of viral replication by measuring p24 Ag production at 2 ug/ml measured at 31 hrs post infection by ELISA; assay type: functional, organism-based
Procedure, shortened: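 MT-4 cells infected with HIV-1 IIIB at m.o.i. 0.5, 1 h adsorption, then seeded at 45,000 cells/well at 37°C. Compound added at times from 0 to 25 h post-infection. Read-out was p24 in supernatant by ELISA at 31 h post-infection.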

[7] = tested on: Human immunodeficiency virus 1; assay: Antiviral activity against HIV1 3B persistently infected in HUT78 cells assessed as reduction of p24 production after 43 hrs by ELISA; assay type: functional, organism-based; conditions: Human immunodeficiency virus 1, 3B, HuT78, 43 h
Procedure, shortened: (§3)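 Chronically HIV-1 IIIB-infected HuT-78 cells washed four times in PBS to remove free virions and seeded at 2 × 10^5 cells/well with 7 serial 5-fold compound dilutions for 43 h at 37°C. Supernatant p24 measured by ELISA. Cytotoxicity was run in parallel by MTT plus microscopy. SI = CC50/EC50. Mean ± SD, ≥2 experiments.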

[8] = Cytotoxicity against human HUT78 cells assessed as reduction in cell viability after 5 days by MTT assay; assay type: cell-based
[9] = tested on: Human immunodeficiency virus 1; assay: Antiviral activity against NNRTI-resistant HIV1 RES056 harboring reverse transcriptase K103N/181C double mutant infected in human MT4 cells; assay type: functional, organism-based; conditions: Human immunodeficiency virus 1, RES056, MT4
Procedure, shortened: (§4)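 MT-4 cells in RPMI 1640 with 10% heat-inactivated FCS were infected at the start of the experiment, with compound added across serial 5-fold dilutions in triplicate wells. Cells were seeded at 6 x 10^5 cells/ml. After 5 days, protection against virus-induced cytopathic effect was read by MTT reduction at OD540. […] Values are means ± SD of at least two experiments.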

[10] = tested on: Human immunodeficiency virus 1; assay: Antiviral activity against NRTI/NNRTI-resistant HIV1 L6 harboring reverse transcriptase V75I/F77L/K103N/F116Y/Q151M/M184V mutant infected in human MT4 cells; assay type: functional, organism-based; conditions: Human immunodeficiency virus 1, L6, MT4; procedure, shortened: as §4
[11] = Antiviral activity against nevirapine-resistant SIV mac251 infected in human MT4 cells; assay type: functional, cell-based; conditions: Simian immunodeficiency virus; procedure, shortened: as §4
HuT78 = assay: Inhibition of NCp7 of HIV1 3B persistently infected in HUT78 cells assessed as accumulation of unprocessed Gag polyprotein after 43 hrs by Western blot analysis; assay type: cell-based; conditions: Human immunodeficiency virus 1
Procedure, shortened: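 Washed HuT-78(IIIB) cells (2x10^5 in 1 ml) treated with compound for 43 h at 37°C. Virions pelleted from clarified supernatant (36,670 g, 2 h, 4°C), lysed, run on SDS-PAGE and transferred to PVDF. Blot probed with mouse anti-p24 (1:5000), then HRP anti-mouse (1:2500), with chemiluminescent detection.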

[12] = tested on: Human immunodeficiency virus 1; assay: Antiviral activity against ritonavir-resistant HIV1 3B/RIT infected in human MT4 cells; assay type: functional, organism-based; conditions: Human immunodeficiency virus 1, 3B/RIT; procedure, shortened: as §4
[13] = tested on: Human immunodeficiency virus 1; assay: Antiviral activity against ritonavir-resistant HIV1 B12 harboring […] L10I/I15V/I54V/L63P/V82A/I85V mutant infected in human MT4 cells; assay type: functional, organism-based; conditions: Human immunodeficiency virus 1, B12, MT4; procedure, shortened: as §4
[14] = Selectivity index, ratio of CC50 for human HUT78 cells to EC50 for HIV1 3B; assay type: toxicity, cell-based; conditions: read-out: Ratio CC50/EC50; procedure, shortened: as §3
[15] = tested on: Human immunodeficiency virus 1; assay: Antiviral activity against AZT-resistant HIV1 ADP/141 harboring reverse transcriptase D67N/K70R/T215F/K219Q mutant infected in human MT4 cells; assay type: functional, organism-based; conditions: Human immunodeficiency virus 1, ADP/141, MT4; procedure, shortened: as §4

| SMILES | pEC50 [1] | pEC50 [2] | CC50 at 120 h [3] [µM] | selectivity ratio [4] | selectivity ratio [5] | inhibition [6] | pEC50 [7] | CC50 at 120 h [8] [µM] | pEC50 [9] | pEC50 [10] | pEC50 [11] | inhibition (HuT78) | pEC50 [12] | pEC50 [13] | selectivity ratio [14] | pEC50 [15] |
| --- | --- | --- | --- | --- | --- | --- | --- | --- | --- | --- | --- | --- | --- | --- | --- | --- |
| CC[C@H](C)[C@H](NC(=O)c1ccccc1[Se][Se]c1ccccc1C(=O)N[C@H](C(=O)OC)[C@@H](C)CC)C(=O)OC | 6.08 | ≤ 5.90 | 2.99 | 4 | ≤ 2 | Active |  |  |  |  |  |  |  |  |  |  |
| Cc1ccnc2c1NC(=O)c1cccnc1N2C1CC1 [NEVIRAPINE] | 6.55 | < 4.82 | > 15 | > 60 |  |  | 6.59 | > 14 | < 4.82 | < 4.82 | < 4.82 |  |  |  |  |  |
| CCOC(=O)CC[C@H](NC(=O)c1ccccc1[Se][Se]c1ccccc1C(=O)N[C@@H](CCC(=O)OCC)C(=O)OCC)C(=O)OCC | ≤ 6.17 | ≤ 6.14 | 2.8 | ≤ 4 | ≤ 4 | Active |  |  |  |  |  |  |  |  |  |  |
| CC(C)c1nc(CN(C)C(=O)N[C@H](C(=O)N[C@@H](Cc2ccccc2)C[C@H](O)[C@H](Cc2ccccc2)NC(=O)OCc2cncs2)C(C)C)cs1 [RITONAVIR] | 7.05 | 6.85 |  |  |  | Active | 4.54 |  |  |  | 6.85 | Dose-dependent effect | 5.56 | 5.89 |  |  |
| NS(=O)(=O)c1ccc(NC(=O)c2ccccc2SSc2ccccc2C(=O)Nc2ccc(S(N)(=O)=O)cc2)cc1 | 5.52 | 6.25 | 10.5 | 6 | 30 |  | 5.58 | 18.4 |  |  |  |  |  |  | 6.9 |  |
| CCOC(=O)CNC(=O)c1ccccc1[Se][Se]c1ccccc1C(=O)NCC(=O)OCC | 6.04 | 6.13 | 6.26 | 7 | 9 | Active |  |  |  |  |  |  |  |  |  |  |
| O=C(O)[C@@H]1CCCN1C(=O)c1ccccc1[Se][Se]c1ccccc1C(=O)N1CCC[C@H]1C(=O)O | < 3.82 | < 3.82 | 152 | < 1 | < 1 | Active |  |  |  |  |  | Dose-dependent effect |  |  |  |  |
| NS(=O)(=O)c1ccc(NC(=O)c2ccccc2[Se][Se]c2ccccc2C(=O)Nc2ccc(S(N)(=O)=O)cc2)cc1 | 5.55 | 5.52 | 17.4 | 6 | 6 | Active | 5.08 | > 35 |  |  |  | Dose-dependent effect |  |  | > 4 |  |
| Cc1cn([C@H]2C[C@H](N=[N+]=[N-])[C@@H](CO)O2)c(=O)[nH]c1=O [ZIDOVUDINE] | 8.00 | 8.10 | > 7.48 | > 748 | > 935 |  |  |  |  | < 5.13 |  | Dose-dependent effect |  |  |  | 7.52 |
| COC(=O)[C@@H]1CCCN1C(=O)c1ccccc1[Se][Se]c1ccccc1C(=O)N1CCC[C@H]1C(=O)OC | ≤ 5.36 | 5.34 | 10.1 | ≤ 2 | 2 | Active |  |  |  |  |  |  |  |  |  |  |
| O=C(O)CNC(=O)c1ccccc1SSc1ccccc1C(=O)NCC(=O)O | < 4.24 | < 4.24 | 58.1 | < 1 | < 1 | Active |  |  |  |  |  |  |  |  |  |  |
| O=C(O)C[C@H](NC(=O)c1ccccc1[Se][Se]c1ccccc1C(=O)N[C@@H](CC(=O)O)C(=O)O)C(=O)O | < 3.82 | < 3.82 | 151 | < 1 | < 1 | Active |  |  |  |  |  | Dose-dependent effect |  |  |  |  |
| C[C@H](NC(=O)c1ccccc1[Se][Se]c1ccccc1C(=O)N[C@@H](C)C(=O)O)C(=O)O | 4.99 | 5.27 | 138 | 13 | 26 | Active |  |  |  |  |  | Dose-dependent effect |  |  |  |  |
| COC(=O)C[C@H](NC(=O)c1ccccc1[Se][Se]c1ccccc1C(=O)N[C@@H](CC(=O)OC)C(=O)OC)C(=O)OC | ≤ 5.50 | ≤ 5.56 | 9.74 | ≤ 3 | ≤ 3 | Active |  |  |  |  |  |  |  |  |  |  |
| CC1CNC(=O)c2ccccc2SSc2ccccc2C(=O)N1 (stereo unspecified) |  |  |  |  |  |  | < 5.12 | > 7.5 |  |  |  | Dose-dependent effect |  |  | > 54 |  |
| NS(=O)(=O)c1ccc(NC(=O)c2cccnc2[Se][Se]c2ncccc2C(=O)Nc2ccc(S(N)(=O)=O)cc2)cc1 | 5.42 | ≤ 5.51 | 19.2 | 5 | ≤ 6 | Active |  |  |  |  |  | Dose-dependent effect |  |  |  |  |
| COC(=O)[C@H](C)NC(=O)c1ccccc1[Se][Se]c1ccccc1C(=O)N[C@@H](C)C(=O)OC | 5.50 | 5.71 | 15.8 | 5 | 8 | Active |  |  |  |  |  |  |  |  |  |  |
| CC(C)[C@H](NC(=O)c1ccccc1[Se][Se]c1ccccc1C(=O)N[C@H](C(=O)O)C(C)C)C(=O)O | 4.86 | 4.84 | 136 | 10 | 9 | Active |  |  |  |  |  | Dose-dependent effect |  |  |  |  |
| NS(=O)(=O)c1ccc(OC(=O)c2ccccc2[Se][Se]c2ccccc2C(=O)Oc2ccc(S(N)(=O)=O)cc2)cc1 | < 4.73 | < 4.73 | 18.6 | < 1 | < 1 | Active |  |  |  |  |  | Dose-dependent effect |  |  |  |  |
